According to ChEMBL document CHEMBL1155343, “Discovery of N-(3-(morpholinomethyl)-phenyl)-amides as potent and selective CB2 agonists” (Bioorg Med Chem Lett, 2009):
pEC50, pKi: −log10 of the molar value. “Also recorded” adds a separate entry of the source. Active and inactive are the calls of the source.

Columns and labels:
Cannabinoid receptor 1 = Cannabinoid receptor 1 (Homo sapiens, UniProt P21554); assay: Displacement of [3H]CP-55940 from human CB1 receptor expressed in CHO cells; format: cell-based
Summary of the method: (§1)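 Ki values are geometric means of at least three separate determinations. Selectivity is expressed as the ratio of the CB1 Ki to the CB2 Ki.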

Cannabinoid receptor 2 [1] = biological target: T1, Cannabinoid receptor 2 (Homo sapiens, UniProt P34972); assay: Displacement of [3H]CP-55940 from human CB2 receptor expressed in CHO cells; format: cell-based; summary of the method: as §1
Cannabinoid receptor 2 [2] = biological target: T1, Cannabinoid receptor 2; assay: Agonist activity at human CB2 receptor expressed in CHO cells by [35S]GTPgammaS binding assay; format: functional, cell-based
Summary of the method: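 [35S]GTPγS binding with membranes from transfected CHO cells expressing CB2. EC50 values are geometric means of at least three separate determinations.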

Homo sapiens = species: Homo sapiens; assay: Selectivity ratio, Ki for human CB1 receptor to Ki for human CB2 receptor; summary of the method: as §1
[3] = Metabolic stability in rat liver microsomes after 30 mins; format: ADME, Microsome; details: read-out: Stability
Summary of the method: (§2)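 Compounds incubated with liver microsomes for 30 min. Read-out is percent of parent compound remaining.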

[4] = Metabolic stability in human liver microsomes after 30 mins; format: ADME, Microsome; details: read-out: Stability; summary of the method: as §2
Mus musculus [5] = assay: Toxicity in mouse hind paw incision model assessed as behavioral effects at 3 mg/kg, ip; format: organism-based; parameters: dose 3 mg/kg, route intraperitoneal; details: in vivo
Mus musculus [6] = assay: Antiallodynic activity in mouse hind paw incision model of post-operative pain assessed as hind paw withdrawal threshold at 10 mg/kg, ip; format: functional, organism-based; parameters: dose 10 mg/kg
Mus musculus [7] = assay: Antiallodynic activity in mouse hind paw incision model of post-operative pain assessed as hind paw withdrawal threshold at 3 mg/kg, ip; format: functional, organism-based; parameters: dose 3 mg/kg
Mus musculus [8] = assay: Antiallodynic activity in po dosed mouse hind paw incision model of post-operative pain assessed as hind paw withdrawal threshold; format: functional, organism-based
Mus musculus [9] = assay: Toxicity in mouse hind paw incision model assessed as behavioral effects at 10 mg/kg, ip; format: organism-based; parameters: dose 10 mg/kg, route intraperitoneal; details: in vivo

Cannabinoid receptor 1, sequence (P21554 whole entry): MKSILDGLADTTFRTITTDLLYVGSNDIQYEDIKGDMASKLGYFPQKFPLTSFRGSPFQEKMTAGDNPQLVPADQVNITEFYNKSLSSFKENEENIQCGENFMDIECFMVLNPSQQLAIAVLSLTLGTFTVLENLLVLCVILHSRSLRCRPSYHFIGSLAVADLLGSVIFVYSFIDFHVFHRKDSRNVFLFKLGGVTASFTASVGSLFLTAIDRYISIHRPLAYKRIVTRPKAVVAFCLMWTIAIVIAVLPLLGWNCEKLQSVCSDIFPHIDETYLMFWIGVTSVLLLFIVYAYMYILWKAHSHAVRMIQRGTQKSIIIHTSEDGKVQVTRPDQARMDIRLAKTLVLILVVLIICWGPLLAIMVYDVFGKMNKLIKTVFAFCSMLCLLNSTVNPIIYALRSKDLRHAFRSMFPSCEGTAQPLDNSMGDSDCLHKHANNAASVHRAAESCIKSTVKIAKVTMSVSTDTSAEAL
T1 sequence (P34972 whole entry): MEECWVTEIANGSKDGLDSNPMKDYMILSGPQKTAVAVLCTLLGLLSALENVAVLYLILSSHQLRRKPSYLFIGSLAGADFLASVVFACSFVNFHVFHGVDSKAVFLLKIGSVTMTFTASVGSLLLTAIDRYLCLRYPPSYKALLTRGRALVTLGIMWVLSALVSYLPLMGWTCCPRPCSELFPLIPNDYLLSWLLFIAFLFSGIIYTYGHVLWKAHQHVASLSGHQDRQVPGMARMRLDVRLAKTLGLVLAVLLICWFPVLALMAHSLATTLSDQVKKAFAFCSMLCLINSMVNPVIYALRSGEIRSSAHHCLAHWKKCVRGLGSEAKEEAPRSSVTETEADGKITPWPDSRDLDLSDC

Row | SMILES | pKi (Cannabinoid receptor 1) | pKi (Cannabinoid receptor 2 [1]) | pEC50 (Cannabinoid receptor 2 [2]) | Ratio Ki (Homo sapiens) | remaining at 0.5 h [3] | remaining at 0.5 h [4] | Activity (Mus musculus [5]) | Activity (Cannabinoid receptor 1) | Activity (Mus musculus [6]) | Activity (Mus musculus [7]) | Activity (Mus musculus [8]) | Activity (Mus musculus [9])
1 | Cc1ccc(C(=O)NC2C(C)(C)[C@@H]3CC[C@@]2(C)C3)cc1CCN1CCOCC1 (some centres not stated) | 5.85 | 7.35 | 7.19 | 31 | – | – | – | – | – | – | – | –
2 | Cc1ccc(C(=O)NC2C(C)(C)[C@@H]3CC[C@@]2(C)C3)cc1N1CCOCC1 (some centres not stated) | 5.05 | 6.52 | – | 30 | – | – | – | – | – | – | – | –
3 | Cc1cc(NC(=O)C2CCCCC2C)cc(CN2CCOCC2)c1C (configuration not stated) | 6.27 | 8.07 | 7.68 | 63 | 1% | 32% | – | – | – | – | – | –
4 | CC(C(=O)Nc1ccc2c(c1)C(N1CCOCC1)CCC2)(C(F)(F)F)C(F)(F)F (stereo in doubt; 43) | 5.47 | 8.00 | 7.39 | – | – | – | – | – | – | – | – | –
5 | CN1CC[C@]23c4c5ccc(O)c4O[C@H]2[C@@H](O)C=C[C@H]3[C@H]1C5 [MORPHINE] | – | – | – | – | – | – | Not Active | – | – | – | – | –
6 | CC(C(=O)Nc1ccc2c(c1)C(N1CCOCC1)CCC2)(C(F)(F)F)C(F)(F)F (single isomer, unassigned) | 5.89 | 8.64 | 8.44 | – | – | – | – | – | – | – | – | –
7 | CCC(C)(C)C(=O)Nc1cc(CN2CCOCC2)c(C)cc1C | – | 6.28 | 6.30 | – | 42% | 61% | – | 18% | – | – | – | –
8 | Cc1ccc(C(=O)NC2C(C)(C)[C@@H]3CC[C@@]2(C)C3)cc1C(=O)N1CCOCC1 (some centres not stated) | < 5.30 | 5.92 | – | – | 26% | – | – | – | – | – | – | –
9 | Cc1cc(F)c(NC(=O)C2CCCCC2C)cc1CN1CCOCC1 (configuration not stated) | – | 7.43 | 7.31 | – | 15% | 36% | – | 31% | – | – | – | –
10 | Cc1ccc(NC(=O)C(C)(C(F)(F)F)C(F)(F)F)cc1CN1CCOCC1 | 5.20 | 7.80 | 7.85 | 390 | 0.9% | 42% | – | – | – | – | – | –
11 | Cc1ccc(NC(=O)C2CCCCC2C)cc1CN1CCOCC1 (configuration not stated) | 5.80 | 7.15 | 7.12 | 23 | 2.2% | 38% | – | – | – | – | – | –
12 | Cc1ccc(C(=O)NC2C3(C)CCC(C3)C2(C)C)cc1CC(=O)N1CCOCC1 (configuration not stated) | 5.41 | 6.15 | – | 5.6 | – | – | – | – | – | – | – | –
13 | Cc1cc(NC(=O)C(C)(C(F)(F)F)C(F)(F)F)cc(CN2CCOCC2)c1C | 6.30 | 8.57 | 8.26 | 190 | 3.1% | 31% | – | – | Active | Active | inactive | Non-toxic; also recorded: Not Active
14 | Cc1cc(C)c(NC(=O)C2CCCCC2C)cc1CN1CCOCC1 (configuration not stated) | – | 6.36 | 6.23 | – | 67% | 49% | – | 14% | – | – | – | –
15 | CCC(C)(C)C(=O)Nc1ccc(C)c(CN2CCOCC2)c1 | – | 6.92 | 6.96 | – | 29% | 56% | – | 4% | – | – | – | –
16 | Cc1ccc(C(=O)NC2C(C)(C)[C@@H]3CC[C@@]2(C)C3)cc1CCCN1CCOCC1 (some centres not stated) | 5.68 | 7.21 | 6.96 | 34 | – | – | – | – | – | – | – | –
17 | Cc1c(CN2CCOCC2)cc(NC(=O)C2CCCCC2C)cc1C(F)(F)F (configuration not stated) | 6.96 | 7.77 | 7.38 | 6.5 | 2% | 2% | – | – | – | – | – | –
18 | Cc1ccc(C(=O)NC2C(C)(C)[C@@H]3CC[C@@]2(C)C3)cc1CCC(=O)N1CCOCC1 (some centres not stated) | 5.77 | 7.08 | – | 20 | – | – | – | – | – | – | – | –
19 | Cc1ccc(C(=O)NC2C(C)(C)[C@@H]3CC[C@@]2(C)C3)cc1CN1CCOCC1 (some centres not stated) | 5.96 | 7.72 | 7.38 | 58 | – | – | – | – | – | – | – | –
20 | CC(C(=O)Nc1ccc2c(c1)C(N1CCOCC1)CCC2)(C(F)(F)F)C(F)(F)F (single isomer, unassigned; enantiomer 2) | < 5.30 | 6.92 | 7.14 | – | – | – | – | – | – | – | – | –
21 | CCC(C)(C)C(=O)Nc1cc(CN2CCOCC2)c(C)cc1F | – | 6.92 | 6.70 | – | 20% | 57% | – | 10% | – | – | – | –
22 | Cc1ccc(C(=O)NC2C(C)(C)[C@@H]3CC[C@@]2(C)C3)cc1S(=O)(=O)N1CCOCC1 (some centres not stated) | 6.89 | 8.41 | 8.18 | 31 | – | – | – | – | – | – | – | –
